# Assay: Antagonist activity at CXCR2 expressed in 7w CHO cells co-expressing human recombinant APP 751 assessed as inhibition of gamma-secretase-mediated amyloid beta42 production; call rule not given here
# Assay type: functional, cell-based
row,IC50,SMILES
1,15 µM,CCc1cccc(C(C)CC)c1NC(=O)Nc1ccc([N+](=O)[O-])cc1O (stereo not given)
2,1 µM,CCC(C)c1ccccc1NC(=O)Nc1ccc([N+](=O)[O-])cc1O (stereo not given)

# Assay: Antagonist activity at CXCR2 expressed in 7w CHO cells assessed as inhibition of GROalpha-mediated intracellular calcium mobilization by […] fluorescence assay
# Assay type: functional, cell-based
# Summary of the method: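 Adherent 7w cells (CHO stably expressing human APP751), grown to ~100% confluency in 96-well plates, loaded with […] dye for 1 h at 37 °C. Compounds were added from DMSO stocks in 1X HBSS (1% DMSO final) at ≥9 concentrations (10–100,000 nM), n = 8 each. GROα (33 nM final) followed 15 s later. Peak calcium was read at Ex/Em 494/516, and data were fitted to a 4-parameter sigmoid; three experiments.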
row,SMILES,IC50
1,COc1cc([N+](=O)[O-])ccc1NC(=O)Nc1ccccc1F,Active
2,O=C(Nc1ccc([N+](=O)[O-])cc1O)Nc1cc(Cl)ccc1Cl,Active

# More lines, now with the values ahead:
row,IC50,SMILES
1,Active,CC(C)c1ccccc1NC(=O)Nc1ccc([N+](=O)[O-])cc1O
2,Active,O=C(Nc1ccc([N+](=O)[O-])cc1O)Nc1ccccc1F
3,Active,O=C(Nc1ccc([N+](=O)[O-])cc1O)Nc1ccccc1Cl

# Assay: Antagonist activity at CXCR2 expressed in 7w CHO cells co-expressing human recombinant APP 751 assessed as inhibition of gamma-secretase-mediated amyloid beta40 production
row,SMILES,IC50
1,O=C(Nc1ccc([N+](=O)[O-])cc1O)Nc1ccccc1Br,0.5 µM
2,O=C(Nc1ccccc1)Nc1ccc([N+](=O)[O-])cc1O,12 µM
3,CCCc1ccc(NC(=O)Nc2ccc([N+](=O)[O-])cc2O)cc1,4 µM
4,O=C(Nc1ccc([N+](=O)[O-])cc1O)Nc1ccc(F)cc1F,15 µM
5,O=C(Nc1ccc([N+](=O)[O-])cc1O)Nc1c(F)cc(F)cc1F,15 µM
6,Cc1ccc(NC(=O)Nc2ccc([N+](=O)[O-])cc2O)c(C)c1,3 µM
7,O=C(Nc1ccc([N+](=O)[O-])cc1)Nc1ccccc1F,30 µM
8,Cc1ccc(C)c(NC(=O)Nc2ccc([N+](=O)[O-])cc2O)c1,10 µM
9,COc1cc([N+](=O)[O-])ccc1NC(=O)Nc1ccccc1F,5 µM
10,Cc1cccc(C(C)C)c1NC(=O)Nc1ccc([N+](=O)[O-])cc1O,5 µM
11,O=C(Nc1ccc([N+](=O)[O-])cc1O)Nc1ccc(Br)cc1Br,0.8 µM
12,CC(C)c1cccc(C(C)C)c1NC(=O)Nc1ccc([N+](=O)[O-])cc1O,8 µM
13,O=C(Nc1ccc([N+](=O)[O-])cc1O)Nc1cc(Cl)ccc1Cl,0.5 µM
14,CCc1ccccc1NC(=O)Nc1ccc([N+](=O)[O-])cc1O,0.09 µM
15,COc1cc([N+](=O)[O-])ccc1NC(=O)Nc1cccc(F)c1,12 µM

# Further lines, results first:
row,IC50,SMILES
1,10 µM,O=C(Nc1ccc([N+](=O)[O-])cc1O)Nc1cc(F)c(F)cc1F
2,0.3 µM,CC(C)c1ccccc1NC(=O)Nc1ccc([N+](=O)[O-])cc1O
3,15 µM,CC(C)(C)c1ccccc1NC(=O)Nc1ccc([N+](=O)[O-])cc1O
4,8 µM,O=C(Nc1cc(F)c(F)c(F)c1)Nc1ccc([N+](=O)[O-])cc1O
5,8 µM,O=C(Nc1ccc(F)c(F)c1)Nc1ccc([N+](=O)[O-])cc1O
6,10 µM,O=C(Nc1ccc([N+](=O)[O-])cc1O)Nc1ccccc1F
7,0.6 µM,O=C(Nc1ccc([N+](=O)[O-])cc1O)Nc1ccccc1Cl
8,3 µM,O=C(Nc1ccc([N+](=O)[O-])cc1O)Nc1ccc(Cl)c(Cl)c1Cl
9,3 µM,O=C(Nc1ccc([N+](=O)[O-])cc1O)Nc1cc(Cl)c(Cl)cc1Cl
10,0.3 µM,O=C(Nc1ccc([N+](=O)[O-])cc1O)Nc1ccc(Cl)cc1Cl
11,15 µM,Cc1ccc(NC(=O)Nc2ccc([N+](=O)[O-])cc2O)cc1C
12,10 µM,COc1ccc(NC(=O)Nc2ccccc2F)c([N+](=O)[O-])c1
13,0.1 µM,CCCc1ccccc1NC(=O)Nc1ccc([N+](=O)[O-])cc1O
14,7 µM,CCc1cccc(C)c1NC(=O)Nc1ccc([N+](=O)[O-])cc1O
15,3 µM,CCc1cccc(C(C)C)c1NC(=O)Nc1ccc([N+](=O)[O-])cc1O
16,8 µM,O=C(Nc1ccc([N+](=O)[O-])cc1O)Nc1ccc(F)c(F)c1F
17,4 µM,CCc1cccc(NC(=O)Nc2ccc([N+](=O)[O-])cc2O)c1
18,3 µM,CCc1ccc(NC(=O)Nc2ccc([N+](=O)[O-])cc2O)cc1
19,2 µM,Cc1ccccc1NC(=O)Nc1ccc([N+](=O)[O-])cc1O
20,0.7 µM,O=C(Nc1ccc(Cl)c(Cl)c1)Nc1ccc([N+](=O)[O-])cc1O
21,2 µM,Cc1cc(C)cc(NC(=O)Nc2ccc([N+](=O)[O-])cc2O)c1

# Assay: Antagonist activity at CXCR2 expressed in 7w CHO cells co-expressing human recombinant APP 751 assessed as inhibition of gamma-secretase-mediated amyloid beta40 production at 100 uM
row,SMILES,IC50
1,O=C(Nc1ccccc1O)Nc1ccccc1Br,Not Active
2,COc1cc([N+](=O)[O-])ccc1NC(=O)Nc1ccccc1,Not Active

# The remaining lines, values ahead:
row,IC50,SMILES
1,Not Active,O=C(Nc1ccccc1)Nc1ccccc1Br
2,Not Active,COc1cc([N+](=O)[O-])ccc1NC(=O)Nc1ccccc1Cl
3,Not Active,COc1cc([N+](=O)[O-])ccc1NC(=O)Nc1ccccc1Br
4,Not Active,O=C(Nc1ccccc1O)Nc1ccccc1Cl
5,Not Active,O=C(Nc1ccccc1F)Nc1ccc(O)cc1[N+](=O)[O-]
